In ChEMBL document CHEMBL4033644, “Aromatase inhibitors and apoptotic inducers: Design, synthesis, anticancer activity and molecular modeling studies of novel phenothiazine derivatives carrying sulfonamide moiety as hybrid molecules” (Eur J Med Chem, 2017):

How the values were obtained:
Aromatase = biological target: T1, Aromatase (Homo sapiens, UniProt P11511); experiment: Inhibition of aromatase activity in human T47D cells after 24 hrs; format: cell-based; details: for inhibition (INH): human, 24 h
T1 sequence (P11511 whole entry): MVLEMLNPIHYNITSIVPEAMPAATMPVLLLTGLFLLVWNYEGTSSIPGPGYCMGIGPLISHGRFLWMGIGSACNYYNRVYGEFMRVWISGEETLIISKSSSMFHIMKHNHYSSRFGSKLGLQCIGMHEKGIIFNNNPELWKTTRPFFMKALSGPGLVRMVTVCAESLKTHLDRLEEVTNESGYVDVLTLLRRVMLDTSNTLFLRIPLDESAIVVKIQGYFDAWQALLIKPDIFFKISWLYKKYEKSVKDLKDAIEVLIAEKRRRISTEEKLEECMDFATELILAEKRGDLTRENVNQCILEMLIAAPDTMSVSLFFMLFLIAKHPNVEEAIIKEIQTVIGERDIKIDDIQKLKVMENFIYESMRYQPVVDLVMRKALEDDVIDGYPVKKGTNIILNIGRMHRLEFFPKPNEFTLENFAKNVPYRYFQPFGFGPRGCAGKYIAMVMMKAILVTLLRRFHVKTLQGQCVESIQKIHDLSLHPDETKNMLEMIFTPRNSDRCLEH
Outline: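 T47D cells in DMEM with 10% FBS, 10 µg/ml insulin and 1% penicillin-streptomycin. Plated at 1.2–1.8 × 10,000 cells/well. Treated 24 h with serial dilutions, then cellular aromatase activity measured and IC50 determined.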

T47D [1] = experiment: Antiproliferative activity against human T47D cells after 48 hrs by SRB assay; format: functional, cell-based
Outline: (§1)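 Cells grown in RPMI-1640 with 5% heat-inactivated FCS, 1 mmol L-1 L-glutamine and 50 µg/mL gentamicin at 37 °C, 5% CO2. Seeded at 1000–2000 cells/well, 24 h later exposed 48 h to 5, 12, 25 and 50 µmol L-1. Fixed with 10% TCA 1 h at 4 °C, stained with 0.4% SRB, dye dissolved in Tris-HCl, OD 564 nm. IC50 from Boltzmann sigmoidal nonlinear regression.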

T47D [2] = experiment: Cell cycle arrest in human T47D cells by flow cytometry; format: functional, cell-based
Outline: (§2)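 Cell cycle distribution by flow cytometry in T47D cells, treated cells versus untreated control, at 8.1 µM; percentage of cells in G1, S and G2/M phases recorded.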

T47D [3] = experiment: Induction of apoptosis in human T47D cells assessed as increase in Bax/Bcl2 ratio at IC50 by qRT-PCR analysis relative to control; format: functional
T47D [4] = experiment: Cell cycle arrest in human T47D cells assessed as accumulation at S phase at 8.1 uM by flow cytometry (reference value: 17.14%); format: functional; outline: as §2
T47D [5] = experiment: Induction of apoptosis in human T47D cells assessed as decrease in Bcl-XL expression level at IC50 by qRT-PCR analysis relative to control; format: functional, cell-based
T47D [6] = experiment: Induction of apoptosis in human T47D cells assessed as increase in BAX expression level at IC50 by qRT-PCR analysis relative to control; format: functional
T47D [7] = experiment: Induction of apoptosis in human T47D cells assessed as increase in caspase-8 level by ELISA relative to control; format: functional
Outline: (§3)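 Caspase-8 and caspase-9 in T47D cells quantified with separate human ELISA kits, reported as ng/mL against untreated control cells.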

T47D [8] = experiment: Cell cycle arrest in human T47D cells assessed as accumulation at G1 phase at 8.1 uM by flow cytometry (reference value: 64.92%); format: functional; outline: as §2
T47D [9] = experiment: Induction of apoptosis in human T47D cells (reference value: 2.13%); format: functional
T47D [10] = experiment: Induction of apoptosis in human T47D cells assessed as increase in caspase-9 level by ELISA relative to control; format: functional; outline: as §3
T47D [11] = experiment: Cell cycle arrest in human T47D cells assessed as accumulation at G2/M phase at 8.1 uM by flow cytometry (reference value: 15.81%); format: functional; outline: as §2
[12] = Cytotoxicity against human 184A1 cells after 48 hrs by SRB assay; format: cell-based; details: 184A1, 48 h; outline: as §1

| Compound | inhibition (INH) (Aromatase) | IC50 (T47D [1]) | further results |
| --- | --- | --- | --- |
| Cc1cc(NS(=O)(=O)c2ccc(N/C=C\C(=O)c3ccc4c(c3)Nc3ccccc3S4)cc2)nc(C)n1 | 35.88% | 56.5 µM | – |
| O=C(/C=C\Nc1ccc(S(=O)(=O)Nc2ccccn2)cc1)c1ccc2c(c1)Nc1ccccc1S2 | 68.86% | 8.8 µM | IC50 (Aromatase): 6.7 µM |
| O=C(/C=C\Nc1ccc(S(=O)(=O)Nc2ncccn2)cc1)c1ccc2c(c1)Nc1ccccc1S2 | 30.82% | 61.3 µM | – |
| Cc1ccnc(NS(=O)(=O)c2ccc(N/C=C\C(=O)c3ccc4c(c3)Nc3ccccc3S4)cc2)n1 | – | 73.6 µM | – |
| O=C(/C=C\Nc1ccc(S(=O)(=O)Nc2ccc3cn[nH]c3c2)cc1)c1ccc2c(c1)Nc1ccccc1S2 | – | 91.1 µM | – |
| Cc1noc(NS(=O)(=O)c2ccc(N/C=C\C(=O)c3ccc4c(c3)Nc3ccccc3S4)cc2)c1C | – | 79.5 µM | – |
| COc1ncnc(NS(=O)(=O)c2ccc(N/C=C\C(=O)c3ccc4c(c3)Nc3ccccc3S4)cc2)c1OC | – | 82.2 µM | – |
| O=C(/C=C\Nc1ccc(S(=O)(=O)Nc2cnc3ccccc3n2)cc1)c1ccc2c(c1)Nc1ccccc1S2 | 65.1% | 21.4 µM | IC50 (Aromatase): 8.9 µM |
| CC(=O)NS(=O)(=O)c1ccc(N/C=C\C(=O)c2ccc3c(c2)Nc2ccccc2S3)cc1 | 40.52% | 71.8 µM | – |
| Cc1cc(C)nc(NS(=O)(=O)c2ccc(N/C=C\C(=O)c3ccc4c(c3)Nc3ccccc3S4)cc2)n1 | 43.62% | 50.7 µM | – |
| N=C(N)NS(=O)(=O)c1ccc(N/C=C\C(=O)c2ccc3c(c2)Nc2ccccc2S3)cc1 | 72.22% | 23.7 µM | IC50 (Aromatase): 9.67 µM |
| COc1cccc2c1C(=O)c1c(O)c3c(c(O)c1C2=O)C[C@@](O)(C(=O)CO)C[C@@H]3O[C@H]1C[C@H](N)[C@H](O)[C@H](C)O1 [DOXORUBICIN] | – | 9.8 µM | – |
| CN(C)/C=C\C(=O)c1ccc2c(c1)Nc1ccccc1S2 | – | 136 µM | – |
| Cc1cc(NS(=O)(=O)c2ccc(N/C=C\C(=O)c3ccc4c(c3)Nc3ccccc3S4)cc2)on1 | – | 78.4 µM | – |
| COc1cnc(NS(=O)(=O)c2ccc(N/C=C\C(=O)c3ccc4c(c3)Nc3ccccc3S4)cc2)nc1 | – | 83.2 µM | – |
| COc1cc(NS(=O)(=O)c2ccc(N/C=C\C(=O)c3ccc4c(c3)Nc3ccccc3S4)cc2)nc(OC)n1 | 44.94% | 58.1 µM | – |
| Nc1ccc(S(=O)(=O)c2ccc(N/C=C\C(=O)c3ccc4c(c3)Nc3ccccc3S4)cc2)cc1 | 31.92% | 54.9 µM | – |
| Cc1nnc(NS(=O)(=O)c2ccc(N/C=C\C(=O)c3ccc4c(c3)Nc3ccccc3S4)cc2)s1 | – | 71.4 µM | – |
| NS(=O)(=O)c1ccc(N/C=C\C(=O)c2ccc3c(c2)Nc2ccccc2S3)cc1 | 28.9% | 67.6 µM | – |
| O=C(/C=C\Nc1ccc(S(=O)(=O)Nc2ccnn2-c2ccccc2)cc1)c1ccc2c(c1)Nc1ccccc1S2 | – | 68.1 µM | – |
| O=C(/C=C\Nc1ccc(S(=O)(=O)Nc2nccs2)cc1)c1ccc2c(c1)Nc1ccccc1S2 | 68.32% | 8.1 µM | Activity (T47D [2]): Dose-dependent effect; Ratio (T47D [3]): 1e+08; Activity (T47D [4]): 13.1%; Activity (T47D [5]): Below limit of detection; IC50 (Aromatase): 5.67 µM; fold change (FC) (T47D [6]): 55000; fold change (FC) (T47D [7]): 34; Activity (T47D [8]): 7.4%; Activity (T47D [9]): 23.2%; fold change (FC) (T47D [10]): 8.9; Activity (T47D [11]): 56.3%; IC50 [12]: 391 µM |
| O=C(/C=C\Nc1ccc(S(=O)(=O)c2ccc(N/C=C\C(=O)c3ccc4c(c3)Nc3ccccc3S4)cc2)cc1)c1ccc2c(c1)Nc1ccccc1S2 | – | 46.4 µM | – |
